Data published in ChEMBL document CHEMBL2202989, “New adamantane phenylalkylamines with σ-receptor binding affinity and anticancer activity, associated with putative antagonism of neuropathic pain” (J Med Chem, 2012).

Experiments:
[1] = tested on: IGROV-1; experiment: Induction of apoptosis in human IGROV1 cells assessed as cleaved caspase3 containing cells at 5 uM by antibody-based FACS analysis (reference value: 3.9 %); assay type: functional
[2] = tested on: PC-3; experiment: Cell cycle arrest in human PC3 cells assessed as accumulation at sub G1 phase at 5 uM after 24 hrs using propidium iodide staining by FACS analysis (reference value: 4 %); assay type: functional
[3] = tested on: IGROV-1; experiment: Cell cycle arrest in human IGROV1 cells assessed as accumulation at >G2/M phase at 50 uM after 24 hrs using propidium iodide staining by FACS analysis (reference value: 21 %); assay type: functional
Method in brief: (§1)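 Cells were plated 24 h before treatment and exposed for 24 h at final 0.5, 5, 15 and 50 μM in 0.5% DMSO, against vehicle-treated controls. Cells were then trypsinised and fixed in cold ethanol for 3 h at 4 °C. They were stained in a mix of RNase (200 μg/mL) and PI (1 mg/mL) for 45 min at room temperature in the dark. Flow cytometry used 488 nm excitation and 10 000 gated cells. Phase percentages were assigned from DNA content.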

[4] = tested on: BXPC-3; experiment: Cell cycle arrest in human BxPC3 cells assessed as accumulation at G1 phase at 5 uM after 24 hrs using propidium iodide staining by FACS analysis (reference value: 41 %); assay type: functional; method in brief: as §1
[5] = tested on: DU-145; experiment: Antitumor activity against human DU145 cells xenografted in SCID mouse assessed as tumor growth inhibition at 55 mg/kg, ip administered 5 consecutive days in a week for two cycles measured after 2 cycles relative to control; assay type: functional; conditions: DU-145, ip, route intraperitoneal, read-out: TGI
Method in brief: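 DU145 xenografts were grown in SCID mice from 10^6-cell inocula, with at least 30 animals in total. Treatment started ip at a mean tumor volume of about 100 mm3. The test agent was given in 5% Tween 80; paclitaxel was dissolved in Cremophor and diluted in saline. Caliper volumes were taken twice weekly and %ΔT/ΔC calculated; two-tailed t test.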

[6] = tested on: DU-145; experiment: Growth inhibition of human DU145 cells after 48 hrs by SRB assay; assay type: functional; conditions: DU-145, 48 h
Method in brief: (§2)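 Cells grown in RPMI 1640 with 5% heat-inactivated FCS, 2 mM L-glutamine and antibiotics, 37 °C, 5% CO2. Seeded at 3500–30000 cells/well and left 24 h before dosing. DMSO solutions added at 10-fold dilutions from 100 to 0.01 μM for 48 h. Cells TCA-fixed and SRB-stained, absorbance read at 540 nm; GI50 derived against the time-zero plate.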

[7] = tested on: IGROV-1; experiment: Induction of apoptosis in human IGROV1 cells assessed as total apoptotic death at 0.5 uM using annexin V/7-AAD by FACS analysis (reference value: 13 %); assay type: functional
Method in brief: (§3)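 Cells plated 24 h before treatment, then exposed 24 h to 0.5, 5, 15 or 50 μM compound (final DMSO 0.5%); vehicle controls included. Cells scraped and stained with annexin V-FITC and 7-AAD for 15 min on ice in the dark. Flow cytometry with 488 nm excitation, 10,000 gated cells. Early apoptosis was annexin V+/7-AAD−, late was annexin V+/7-AAD+.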

[8] = tested on: BXPC-3; experiment: Cell cycle arrest in human BxPC3 cells assessed as accumulation at G1 phase at 50 uM after 24 hrs using propidium iodide staining by FACS analysis (reference value: 41 %); assay type: functional; method in brief: as §1
[9] = tested on: PC-3; experiment: Cell cycle arrest in human PC3 cells assessed as accumulation at S phase at 0.5 uM after 24 hrs using propidium iodide staining by FACS analysis (reference value: 42 %); assay type: functional
[10] = tested on: IGROV-1; experiment: Induction of apoptosis in human IGROV1 cells assessed as early apoptosis at 15 uM using annexin V/7-AAD by FACS analysis (reference value: 9 %); assay type: functional
[11] = tested on: PC-3; experiment: Cell cycle arrest in human PC3 cells assessed as accumulation at S phase at 5 uM after 24 hrs using propidium iodide staining by FACS analysis (reference value: 42 %); assay type: functional
[12] = tested on: BXPC-3; experiment: Cell cycle arrest in human BxPC3 cells assessed as accumulation at >G2/M phase at 0.5 uM after 24 hrs using propidium iodide staining by FACS analysis (reference value: 6 %); assay type: functional; method in brief: as §1
[13] = tested on: PC-3; experiment: Induction of apoptosis in human PC3 cells assessed as late apoptosis at 15 uM using annexin V/7-AAD by FACS analysis (reference value: 3 %); assay type: functional; method in brief: as §3
[14] = tested on: IGROV-1; experiment: Cell cycle arrest in human IGROV1 cells assessed as accumulation at G1 phase at 5 uM after 24 hrs using propidium iodide staining by FACS analysis (reference value: 27 %); assay type: functional; method in brief: as §1
[15] = tested on: IGROV-1; experiment: Induction of apoptosis in human IGROV1 cells assessed as early apoptosis at 50 uM using annexin V/7-AAD by FACS analysis (reference value: 9 %); assay type: functional
[16] = tested on: PC-3; experiment: Induction of apoptosis in human PC3 cells assessed as late apoptosis at 0.5 uM using annexin V/7-AAD by FACS analysis (reference value: 3 %); assay type: functional
[17] = tested on: BXPC-3; experiment: Induction of apoptosis in human BxPC3 cells assessed as early apoptosis at 0.5 uM using annexin V/7-AAD by FACS analysis (reference value: 9 %); assay type: functional
[18] = tested on: BXPC-3; experiment: Cell cycle arrest in human BxPC3 cells assessed as accumulation at G2 phase at 5 uM after 24 hrs using propidium iodide staining by FACS analysis (reference value: 12 %); assay type: functional; method in brief: as §1
[19] = tested on: OVCAR-5; experiment: Antitumor activity against human OVCAR5 cells xenografted in SCID mouse assessed as primary tumor growth inhibition at 55 mg/kg, ip administered 5 consecutive days in a week for two cycles measured after 2 cycles relative to control; assay type: functional; conditions: OVCAR-5, ip, route intraperitoneal, read-out: TGI
Method in brief: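 SCID mice carried OVCAR5 xenografts (10^6 cells per inoculum), 16 mice (32 tumors) per group, with ip dosing in 5% Tween 80 from a tumor volume of about 100 mm3. Caliper volume was measured twice weekly and %ΔT/ΔC derived. At termination, primary tumors were weighed and secondary metastases were scored at axillary and bone sites (n = 7−8). Two-tailed t test.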

[20] = tested on: BXPC-3; experiment: Induction of apoptosis in human BxPC3 cells assessed as healthy cells at 0.5 uM using annexin V/7-AAD by FACS analysis (reference value: 79 %); assay type: functional
[21] = tested on: PC-3; experiment: Cell cycle arrest in human PC3 cells assessed as accumulation at >G2/M phase at 15 uM after 24 hrs using propidium iodide staining by FACS analysis (reference value: 6 %); assay type: functional
[22] = tested on: BXPC-3; experiment: Induction of apoptosis in human BxPC3 cells assessed as healthy cells at 15 uM using annexin V/7-AAD by FACS analysis (reference value: 79 %); assay type: functional
[23] = (§4) Growth inhibition of human HUVEC cells after 48 hrs by SRB assay; assay type: cell-based; conditions: HUVEC cells; method in brief: as §2
[24] = tested on: HUVEC; experiment: as §4; assay type: cell-based; conditions: huvec, 48 h; method in brief: as §2
[25] = tested on: IGROV-1; experiment: Induction of apoptosis in human IGROV1 cells assessed as late apoptosis at 0.5 uM using annexin V/7-AAD by FACS analysis (reference value: 5 %); assay type: functional

Which Activity [1] does the source give for `CN1CCN(CCCc2ccc(C(c3ccccc3)C34CC5CC(CC(C5)C3)C4)cc2)CC1` (stereo not drawn) here?
Its Activity is 12.6%.

And the Activity [2]?
The Activity was 11%.

What about the Activity [3] of the same compound?
The Activity was 15%.

What about the Activity [4] of the same compound?
The Activity was 53%.

What about the inhibition in vivo at 55 mg/kg [5] of the same compound?
Its inhibition in vivo at 55 mg/kg is 71.4%.

What about the GI50 [6] of the same compound?
The GI50 was 3.77 µM.

What about the TGI [6] of the same compound?
The TGI was 7.11 µM.

And the CC50 ([6]; read-out: LC50 (the source's name))?
Its CC50 is 0.1 µM.

And the Activity [7]?
The Activity was 11%.

And the Activity [8]?
The Activity was 31%.

And the Activity [9]?
Its Activity is 38%.

And the Activity [10]?
The Activity was 37%.

And the Activity [11]?
The Activity was 36%.

What about the Activity [12] of the same compound?
The Activity was 7%.

What about the Activity [13] of the same compound?
Its Activity is 7%.

What about the Activity [14] of the same compound?
Its Activity is 29%.

What about the Activity [15] of the same compound?
The Activity was 40%.

What about the Activity [16] of the same compound?
Its Activity is 1%.

What about the Activity [17] of the same compound?
Its Activity is 10%.

And the Activity [18]?
Its Activity is 10%.

And the inhibition in vivo at 55 mg/kg [19]?
The inhibition in vivo at 55 mg/kg was 46.9%.

And the Activity [20]?
Its Activity is 82%.

And the Activity [21]?
The Activity was 7%.

What about the Activity [22] of the same compound?
Its Activity is 35%.

And the GI50 at 48 h [23]?
The GI50 at 48 h was 2.98 µM.

What about the LC50 [24] of the same compound?
The LC50 was 8.62 µM.

What about the TGI [24] of the same compound?
Its TGI is 5.8 µM.

And the Activity [25]?
The Activity was 3%.
